Test [1] concerns Rattus norvegicus. The test can be described thus: Effect of compound was measured on serum total triglycerides in male Dawley rats at the dose of 0.4 mmol/kg (day+4). The format is functional, organism-based. The gist of the method: (§1)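 Serum triglycerides were measured with an enzymatic triglyceride reagent on a bichromatic analyzer. Rats were male Sprague-Dawley (180-210 g) fed a high-cholesterol diet, n = 6 per group, dosed orally twice daily for 14 days in 0.25% methylcellulose or vehicle. They were fasted 16-18 h before blood collection on days -1, +4, +7, +10 (orbital plexus, light ether) and +14 (aorta). Analysis was repeated-measures ANOVA with Duncan's test.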

Test [2] has as its system Rattus norvegicus. The test can be described thus: Effect of compound was measured on serum total cholesterol in male Dawley rats at the dose of 0.4 mmol/kg (day-1). Type of test: functional, organism-based. The gist of the method:
(§2)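 Serum total cholesterol was measured enzymatically on a bichromatic analyzer. Serum was separated after clotting on ice (2000g, 10 min), held at 4 °C and assayed within 48 h. Rats were male Sprague-Dawley on a high-cholesterol diet, n = 6, dosed orally twice daily for 14 days in 0.25% methylcellulose (1.0 mL/100 g). They were fasted 16-18 h before each bleed. Results are in mg/dL ± SD.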

For test [3], the system named is Rattus norvegicus. Description: Effect of compound was measured on serum total cholesterol in male Dawley rats at the dose of 0.4 mmol/kg (day+14). The format is functional, organism-based. A digest of the protocol: as §2
Test [4] has as its system Rattus norvegicus. The test can be described thus: Effect of compound was measured on serum total triglycerides in male Dawley rats at the dose of 0.4 mmol/kg (day+10). Type of test: functional, organism-based. A digest of the protocol: as §1
The test system of test [5] is Rattus norvegicus. The test can be described thus: Effect of compound was measured on serum total triglycerides in male Dawley rats at the dose of 0.4 mmol/kg (day+7). Type of test: functional, organism-based. A digest of the protocol:
as §1

For test [6], the system named is Rattus norvegicus. The test can be described thus: Effect of compound was measured on serum total triglycerides in male Dawley rats at the dose of 0.2 mmol/kg (day+14). Type of test: functional, organism-based. A digest of the protocol:
as §1

Test [7] has as its system Rattus norvegicus. Description: Effect of compound was measured on serum alpha-lipoprotein in male Dawley rats at the dose of 0.2 mmol/kg (day+10). The format is functional. A digest of the protocol: (§3)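 Male Sprague-Dawley rats (180-210 g) fed a high-cholesterol diet for 1 week before and throughout dosing. Groups of n = 6 were dosed orally twice daily for 14 days in 0.25% methylcellulose, with vehicle controls. Rats were fasted 16-18 h before orbital bleeds on days -1, +4, +7 and +10, and by aortic exsanguination on day +14. Serum α-lipoprotein cholesterol was measured by polyanionic precipitation, in mg/dL ± SD.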

Test [8] relates to Rattus norvegicus. The test can be described thus: Effect of compound was measured on serum alpha-lipoprotein in male Dawley rats at the dose of 0.4 mmol/kg (day+4). The format is functional. The gist of the method:
as §3

Test [9] relates to Rattus norvegicus. Description: Effect of compound was measured on serum total cholesterol in male Dawley rats at the dose of 0.2 mmol/kg (day+14). The format is functional, organism-based. The gist of the method: as §2
Test [10] deals with Rattus norvegicus. The test can be described thus: Effect of compound was measured on serum total triglycerides in male Dawley rats at the dose of 0.2 mmol/kg (day+10). Type of test: functional, organism-based. The gist of the method:
as §1

Test [11] can be described thus: Effect of compound was measured on serum heparin-MnCl2 precipated ipoprotein Dawley rats at 0.2 mmol/kg dose(day+4). Type of test: functional. The gist of the method: (§4)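 Cholesterol-fed male Sprague-Dawley rats, n = 6 per group, given compound or 0.25% methylcellulose orally twice daily for 14 days, and fasted 16-18 h before each bleed (days -1, +4, +7, +10, +14). Heparin-MnCl2 precipitable lipoprotein cholesterol was taken as serum total cholesterol minus α-lipoprotein cholesterol. It is reported as a ratio to α-LP cholesterol ± SD. Analysis was ANOVA with repeated measures and Duncan's test.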

Test [12] is described as follows: Effect of compound was measured on serum heparin-MnCl2 precipated ipoprotein Dawley rats at 0.2 mmol/kg dose(day-1). Type of test: functional. The gist of the method:
as §4

Test [13] has as its system Rattus norvegicus. The test can be described thus: Effect of compound was measured on serum total triglycerides in male Dawley rats at the dose of 0.2 mmol/kg (day+7). Type of test: functional, organism-based. The gist of the method: as §1

Experimental findings from ChEMBL document CHEMBL1121938, “Hypocholesterolemic and antiaggregatory properties of 2-hydroxytetronic acid redox analogues an their relationship to clofibric acid” (1982) are described below.

Consider `O=C1C(O)=C(O)OC1c1ccc(Cl)cc1` (stereo not drawn), for which the Serum total triglycerides was 167 mg/dL with Rattus norvegicus [1]; 139 mg/dL in the test with Rattus norvegicus [4]; 147 mg/dL in the test on Rattus norvegicus [5]; 148 mg/dL in the test with Rattus norvegicus [6]; 193 mg/dL in the test on Rattus norvegicus [10]; 204 mg/dL with Rattus norvegicus [13]. Further, the serum total cholesterol was 196 mg/dL in the test on Rattus norvegicus [2], 138 mg/dL with Rattus norvegicus [3] and 145 mg/dL in the test on Rattus norvegicus [9]. The Alpha-lipoprotein cholesterol in the test on Rattus norvegicus [7] stood at 38.8 mg/dL; with Rattus norvegicus [8] it was 41.8 mg/dL. Also, the Ratio in [11] amounted to 3.72; in test [12], 6.03.
